# Compounds with a hit are over-represented: about 1.7% of the library has one in this group of screens.
# Rtt109 HAT inh: inhibitors of C. albicans Rtt109/Vps75 HAT, primary screen, biochemical, ThioGlo CoA-SH fluorescence, plate reader; inhibition, % at 34.9 µM; purified Rtt109/Vps75, 4 h; hit rate 0.16% among 330,000; Histone acetyltransferase RTT109 (Candida albicans (strain SC5314 / ATCC MYA-2876)), …;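 active = inhibition of at least 50% in every replicate; inconclusive = best replicate reaches 50% inhibition but some replicates fall short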
# Target sequence (Q5AAJ8 whole entry, looked up): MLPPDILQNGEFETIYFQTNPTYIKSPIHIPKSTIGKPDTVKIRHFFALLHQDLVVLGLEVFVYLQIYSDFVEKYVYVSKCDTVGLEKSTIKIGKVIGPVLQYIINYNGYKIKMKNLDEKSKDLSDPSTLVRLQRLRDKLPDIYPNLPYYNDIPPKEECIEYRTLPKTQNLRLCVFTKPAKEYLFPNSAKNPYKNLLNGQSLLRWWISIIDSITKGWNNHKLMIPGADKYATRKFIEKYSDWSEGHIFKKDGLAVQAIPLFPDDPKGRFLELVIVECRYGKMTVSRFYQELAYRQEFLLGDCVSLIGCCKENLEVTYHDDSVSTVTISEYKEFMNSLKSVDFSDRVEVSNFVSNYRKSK
# CSC inhib: cancer stem cell viability inhibitors, primary screen, luminescence; cancer stem cell-like cells viability; AID 2717, 2010; inhibition, % at 7.5 µM; hit rate 1.1% among 300,000; in the data active = inhibition above about 75%; inconclusive = no clear call, values can overlap the other calls; tested in HMLE shEcad cells
# PfHsp90 set2: growth inhibition of PfHsp90-expressing yeast, primary screen, antimalarial PfHsp90 inhibitor project, S. cerevisiae, BacTiter-Glo luminescence, single point, set 2. BacTiter-Glo ATP, 48 h; yeast lacking PDR1 and PDR3 efflux regulators. inhibition, % at 9.4 µM. hit rate 0.32% among 310,000;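 active = every replicate shows inhibition above about 80%, whatever the replicate mean, limit read from the data; inconclusive = mean inhibition reaches the set limit but some replicate falls short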;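 note: 0% = DMSO neutral controls and 100% = 20 µM radicicol positive controls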
# SKKanGAS inh: S. pyogenes SKKanGAS growth inhibitors in kanamycin, primary screen, streptokinase expression inhibitor project, SKKanGAS strain, BacTiter-Glo luminescence | 6 h | inhibition, % at 7.5 µM | hit rate 1.3% among 300,000;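 active = mean replicate score, as percent of positive control median, at least 50; inconclusive = mean below 50 but one replicate at or above 50; inactive = mean and every replicate below 50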;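 note: strain carries kanamycin resistance gene driven by streptokinase promoter and grows in 40 µg/ml kanamycin; loss of luminescence reflects streptokinase promoter inhibition or plain growth inhibition; 0% = median of DMSO wells and 100% = positive control at its reference dose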
# FN deposit inh: inhibitors of fibronectin matrix deposition, primary screen, AH1F cells, Alexa488-fibronectin fluorescence, plate reader; inhibition, % at 12.6 µM; AID 743247, 2014; AH1F fibroblasts, overnight; hit rate 0.086% among 350,000;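 active = mean inhibition across replicates of 30% or more, regardless of how many single replicates reach that level; inconclusive = mean under 30% yet at least half of replicates reach 30%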;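 note: positive control wells lacked labelled fibronectin entirely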
#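 material = AH1F fibroblast monolayer depositing Alexa488-labelled fibronectin into matrix | amount = 10000 AH1F cells/well | buffer or medium = DMEM plus 2% serum, read in PBS | incubation = 1 h cell adhesion before compound, then overnight fibronectin incubation | detection = fluorescence at 485 nm excitation, 525 nm emission | evaluation = percent inhibition as loss of matrix-bound fibronectin fluorescence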
# PglD DTNB: C. jejuni PglD acetyltransferase inhibitors, primary screen, biochemical, DTNB colorimetric, single point. UDP-N-acetylbacillosamine N-acetyltransferase PglD (Campylobacter jejuni). inhibition, % at 12.5 µM. purified PglD enzyme, DTNB colorimetric CoA detection. AID 602405, 2012. hit rate 0.098% among 360,000; in the data active = inhibition above about 16%, passing the limit was not always enough; inconclusive = no clear call, values can overlap the other calls
# * hit, by the source's call; ? = inconclusive; · = no result given; ! = not confirmed by another sample.
SMILES,Rtt109 HAT inh,CSC inhib,PfHsp90 set2,SKKanGAS inh,FN deposit inh,PglD DTNB
O=C(NC1CCC1)[C@@H]1[C@@H](CO)[C@@H]2Cn3c(ccc(-c4ccncc4)c3=O)[C@H]1N2CC1CC1,·,·,·,·,·,-4
CC(C)(C)c1csc(NNC(=O)c2ccc(Br)cc2)n1,0,61,10,61*,0,·
O=C(O)C1CCCN(S(=O)(=O)c2ccc(F)cc2)C1 (stereo not drawn),10,·,-4,3,·,10
CC(C)(C)c1ccc(/C=C/C(=O)c2ccc(NC3=NCCCS3)cc2)cc1,19,99*,13,·,2,·
COC(=O)C1=C(C)NC(=O)CC1c1cc2c(cc1Br)OCO2 (stereo not drawn),8,-8,2,-2,·,-2
CC(C)c1cccc(C(C)C)c1OC(=O)[C@H]1OC(c2ccc(Br)cc2)=C[C@@H]1c1ccc(Br)cc1,0,111*,-18,·,-9,11
CCN(c1ccc(OC)cc1)S(=O)(=O)c1nnc(NC(=O)c2ccccc2Cl)s1,12,21,-5,50*,·,5
CO[C@@H]1CN(C)C(=O)c2cc(NS(=O)(=O)c3ccc(C)cc3)ccc2OC[C@@H](C)N(C)C[C@@H]1C,·,·,·,·,-1,4
CCC(CO)Oc1cc(NCc2ccccc2)c2ncn(C(C)C)c2c1 (stereo not drawn),3,·,-5,·,-6,-2
COc1cccc(C(=O)Oc2ccc(/C=N/Nc3ccc(C(=O)O)cc3)cc2OC)c1,18,-6,0,55*,6,0
O=C(/C=C/c1ccc([N+](=O)[O-])cc1)c1ccccc(=O)c1O,0,·,123*,·,5,·
COc1ccc(OCCn2c(NC(=O)c3ccco3)nc3ccccc32)cc1,3,16,-21,62*,·,5
O=C(CN1CCN(c2ncc(C(F)(F)F)cc2Cl)CC1)NCCNc1ncc(C(F)(F)F)cc1Cl,-2,-5,100*,37,·,-6
O=[N+]([O-])c1ccc(Nc2nc(NC3CCCCC3)nc(N3CCCC3)n2)cc1,14,·,-11,83*,16,·
CC(C)[C@H](NC(=O)N1CC(=O)Nc2ccccc21)C(=O)N[C@@H](Cc1ccccc1)C(=O)O,4,0,11,94*,·,5
COc1cccc(S(=O)(=O)Nc2ccc3c(c2)C(=O)N(C)C[C@H](OC)[C@@H](C)CN[C@H](C)CO3)c1,·,·,·,·,2,2
Cc1cccc(N2CCN(S(=O)(=O)c3cn(C)cn3)CC2)c1C,6,·,-1,-11,43*,1
Cc1noc(C)c1NC(=O)Nc1ccc2c(c1)C(=O)N([C@H](C)CO)C[C@H](C)[C@@H](CN(C)C(=O)Nc1ccc3c(c1)OCO3)OCCCC[C@@H](C)O2,·,·,·,·,-4,-2
Oc1ccc(-c2nc3c4c(ncn3n2)-c2ccccc2CC42CCCC2)cc1,2,-6,6,95*,·,·
CC(C)(C)c1ccc(S(=O)(=O)/N=C2\C=C(NS(=O)(=O)c3ccccc3)C(=O)c3ccccc32)cc1,7,-23,-66,94*,12,-2
Cc1cc(C)cc(NC(=S)N(Cc2ccc(Cl)cc2)Cc2ccc(C(=O)O)cc2)c1,15,4,-13,-11,17,2
Cc1noc(C)c1S(=O)(=O)Nc1ccc2c(c1)CC(=O)N([C@@H](C)CO)C[C@@H](C)[C@@H](CN(C)C(=O)Nc1ccc3c(c1)OCO3)O2,·,·,·,·,·,4
OC(COc1cccc2ccccc12)CN1CCN(c2ccc(Cl)cc2)CC1 (stereo not drawn),-2,77*,15,57*,5,-3
Cc1ccc(C(=O)NCCNC(=O)COc2ccccc2Cl)cn1,51*,-1,15,2,1,-1
COC(=O)C1(C(C[N+](=O)[O-])c2ccc(C)cc2)C(=O)NCC1c1ccco1 (stereo not drawn),·,-20,·,64*,-25,-3
SMILES,Rtt109 HAT inh,CSC inhib,PfHsp90 set2,SKKanGAS inh,FN deposit inh,PglD DTNB
C[C@H](CO)N1C[C@H](C)[C@@H](CN(C)S(=O)(=O)c2cccc(F)c2)Oc2ncc(C#CC3CCCC3)cc2C1=O,·,·,·,·,21,3
CCOC(=O)c1ccc(NC(=O)c2nc[nH]c2C(=O)N[C@@H](CC(C)C)C(=O)OCc2ccccc2)cc1,5,-6,-1,63*,12,-7
O=C1c2cccc3c([N+](=O)[O-])ccc(c23)C(=O)N1c1ccc(Cl)cn1,2,112*,4,9,-9,-1
COc1ccccc1-c1ccc2c(c1)[C@H]1[C@H](CCN1C(=O)C1CCOCC1)[C@H](CO)N2,·,·,·,·,-22,0
O=C1C(=O)c2ccccc2C([O-])=C1[n+]1ccccc1,-6,·,-7,3,-4,-3
CCOc1ccc(-n2cc(-c3ccccc3)c3c(=O)[nH]cnc32)cc1,-2,-1,-56,-6,0,-4
Cc1ccn2c(Nc3ccc4c(c3)OCO4)c(-c3ccccn3)nc2c1,1,1,18,97*,-4,3
Cc1sc2ncnc(SCC(=O)N3CCCC(C(F)(F)F)C3)c2c1C (stereo not drawn),-4,-1,1,55*,2,-4
CCCCNC(=O)COC(=O)c1c2c(nc3ccccc13)/C(=C/c1cccs1)CC2,2,67,-6,·,2,·
CN1CCN(C(=O)C[C@H]2C[C@@H]3c4cc(NS(C)(=O)=O)ccc4O[C@@H]3[C@@H](CO)O2)CC1,·,·,·,·,3,-3
C[C@@H]1CN([C@@H](C)CO)C(=O)Cc2cc(NC(=O)Cc3ccccc3)ccc2O[C@H]1CN(C)C(=O)Nc1ccc2c(c1)OCO2,·,·,·,·,·,1
C[C@H](CO)N1C[C@H](C)[C@@H](CN(C)Cc2ccc(C(=O)O)cc2)Oc2ccc(NC(=O)Nc3ccc4c(c3)OCO4)cc2C1=O,·,·,·,·,·,6
C[C@@H]1CN([C@@H](C)CO)C(=O)Cc2cc(NS(=O)(=O)c3cn(C)cn3)ccc2O[C@H]1CN(C)Cc1ccncc1,·,·,·,·,·,-4
c1cnc2c(c1)ccc1cccnc12,-22,3,125*!,24,5,1
O=C(NC(=S)N(CCCCO)C1CCCCC1)c1sc2ccccc2c1Cl,1,19,-35,89*,·,1
CCCNC(=O)C[C@@H]1CC[C@@H]2[C@H](COc3ccc(NC(=O)C4CCCC4)cc3C(=O)N2C)O1,·,·,·,·,-3,0
COc1cnc(-c2ccccn2)nc1Oc1ccccc1Cl,1,-14,14,71*,1,1
O=S(=O)(c1ccc(F)cc1)N1CCCCN2[C@H](CO)[C@H](c3ccc(C4=CCCCC4)cc3)[C@@H]2C1,·,·,·,·,·,10
CN(C)Cc1ccccc1C(O)(c1ccccc1)c1ccccc1,-6,5,-21,5,-4,5
Cc1cc(C)c2nc(N3C(=O)C(O)=C(C(=O)c4ccco4)C3c3ccco3)sc2c1 (stereo not drawn),-17,13,-48,78*,0,1
CCOC(=O)C1CCCN(C2CC(=O)N(c3ccc(N4C(=O)CC(N5CCCC(C(=O)OCC)C5)C4=O)cc3)C2=O)C1 (stereo not drawn),-10,-2,-18,2,7,-16
